Measured values collected from several papers.
Protocols differ between the studies behind these lines.
Cell line: MCF7
Read-out: cell growth or viability

The GI50 of `COc1cc(C(CC(=O)c2ccc(C(C)(C)C)cc2)NCCc2ccc(O)c(O)c2)ccc1O` (centres unmarked) is reported as 2600 nM (MTT).
`COc1ccc(C(=O)/C=C/c2ccc(Cl)c(Cl)c2)cc1S(N)(=O)=O` gave a GI50 of 1100 nM (SRB; 48 h).
With `COc1ccc(-c2ccc(-c3ccc(C(=N)N)nc3)s2)cc1` the GI50 was 1740 nM (SRB).
`COc1ccc(C(=O)/C=C/c2cccc3ccccc23)cc1S(N)(=O)=O` gave a GI50 of 2100 nM (SRB; 48 h).
The GI50 of `COc1ccc(-c2ccc(-c3ccc(C(=N)N)nc3)s2)cc1Cl` is reported as 1750 nM (SRB).
The GI50 of `COc1cc2c(OC)nc3c4cc5c(cc4cc(O)c3c2cc1OC)OCO5` is reported as 13000 nM (MTT; 72 h).
With `COc1cc(C(CC(=O)c2ccc([N+](=O)[O-])cc2)NCCc2ccc(O)c(O)c2)ccc1O` (centres unmarked) the GI50 was 160 nM (MTT).
With `Cc1ccc(C)c(COc2cc(NC(=O)c3ccc4c(c3)OCO4)ccc2N(C)S(C)(=O)=O)c1` the GI50 was 120 nM (SRB; 48 h).
With `COc1cc(C(CC(=O)c2ccc(Cl)cc2)NCCc2ccc(O)c(O)c2)ccc1O` (centres unmarked) the GI50 was 1090 nM (MTT).
With `CCN(CC)CCCOc1cc2cc3c(cc2c2nc(OC)c4cc(OC)c(OC)cc4c12)OCO3` the GI50 was 23000 nM (MTT; 72 h).
`COc1ccc(C(=O)/C=C/c2cccc(Cl)c2Cl)cc1S(N)(=O)=O` has a GI50 of 3200 nM (SRB; 48 h).
`COc1cc2c(OC)nc3c4cc5c(cc4cc(OCCCN(C)C)c3c2cc1OC)OCO5` gave a GI50 of 27000 nM (MTT; 72 h).
For `CC(=O)c1c(C)c2cnc(Nc3ccc(N4CCNCC4)cn3)nc2n(C2CCCC2)c1=O`, the GI50 was 150 nM (resazurin).
With `COc1ccc(C(=O)/C=C/c2cc3c(cc2Br)OCO3)cc1S(N)(=O)=O` the GI50 was 3800 nM (SRB; 48 h).
For `COc1cc2c(OC)nc3c4cc5c(cc4cc(OCCCN4CCC(N6CCCCC6)CC4)c3c2cc1OC)OCO5`, the GI50 was 1500 nM (MTT; 72 h).
`COc1ccc(C(=O)/C=C/c2cccc(Br)c2)cc1S(N)(=O)=O` gave a GI50 of 1600 nM (SRB; 48 h).
With `COc1cccc2c1C(=O)c1c(O)c3c(c(O)c1C2=O)C[C@@](O)(C(=O)CO)C[C@@H]3O[C@H]1C[C@H](N)[C@H](O)[C@H](C)O1` the GI50 was 20 nM (MTT).
